Test results published in ChEMBL document CHEMBL4392849, “Design, synthesis, evaluation and molecular modeling study of 4-N-phenylaminoquinolines for Alzheimer disease treatment” (Bioorg Med Chem Lett, 2019).

Tests used:
Acetylcholinesterase = Acetylcholinesterase (Electrophorus electricus, UniProt O42275); assay: Inhibition of electric eel AChE using acetylthiocholine iodide as substrate preincubated for 15 mins followed by substrate addition by Ellman's method
Cholinesterase = Cholinesterase (Equus caballus, UniProt P81908); assay: Inhibition of equine serum BChE using butyrylthiocholine iodide as substrate preincubated for 15 mins followed by substrate addition by Ellman's method; assay type: single protein
Cholinesterase, sequence (P81908 whole entry): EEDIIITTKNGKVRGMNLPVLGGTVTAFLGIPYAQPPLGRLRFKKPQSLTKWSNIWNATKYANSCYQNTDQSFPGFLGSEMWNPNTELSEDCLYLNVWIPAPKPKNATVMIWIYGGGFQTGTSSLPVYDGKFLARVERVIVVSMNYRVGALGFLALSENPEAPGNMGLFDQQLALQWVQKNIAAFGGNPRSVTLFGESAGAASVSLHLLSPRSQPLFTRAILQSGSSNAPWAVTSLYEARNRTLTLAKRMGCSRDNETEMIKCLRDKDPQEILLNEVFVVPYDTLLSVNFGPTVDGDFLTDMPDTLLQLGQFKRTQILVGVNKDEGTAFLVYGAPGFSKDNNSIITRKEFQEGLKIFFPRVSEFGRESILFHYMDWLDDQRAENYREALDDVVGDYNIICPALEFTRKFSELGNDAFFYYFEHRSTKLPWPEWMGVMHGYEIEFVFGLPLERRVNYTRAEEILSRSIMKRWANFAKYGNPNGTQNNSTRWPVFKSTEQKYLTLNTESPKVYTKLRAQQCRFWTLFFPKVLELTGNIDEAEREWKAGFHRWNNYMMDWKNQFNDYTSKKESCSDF
Procedure, shortened: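 Ellman method run at pH 8.0 in 0.1 M sodium phosphate buffer. Compounds come from 10 mM DMSO stocks diluted in buffer. Enzyme solution is 0.05 U/ml and DTNB stock is 10 mM. These are held 15 min at 25°C, then 7.5 mM butyrylthiocholine iodide stock is added. Percent inhibition comes from hydrolysis rate with versus without inhibitor.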

Acetylcholinesterase, sequence (O42275 whole entry): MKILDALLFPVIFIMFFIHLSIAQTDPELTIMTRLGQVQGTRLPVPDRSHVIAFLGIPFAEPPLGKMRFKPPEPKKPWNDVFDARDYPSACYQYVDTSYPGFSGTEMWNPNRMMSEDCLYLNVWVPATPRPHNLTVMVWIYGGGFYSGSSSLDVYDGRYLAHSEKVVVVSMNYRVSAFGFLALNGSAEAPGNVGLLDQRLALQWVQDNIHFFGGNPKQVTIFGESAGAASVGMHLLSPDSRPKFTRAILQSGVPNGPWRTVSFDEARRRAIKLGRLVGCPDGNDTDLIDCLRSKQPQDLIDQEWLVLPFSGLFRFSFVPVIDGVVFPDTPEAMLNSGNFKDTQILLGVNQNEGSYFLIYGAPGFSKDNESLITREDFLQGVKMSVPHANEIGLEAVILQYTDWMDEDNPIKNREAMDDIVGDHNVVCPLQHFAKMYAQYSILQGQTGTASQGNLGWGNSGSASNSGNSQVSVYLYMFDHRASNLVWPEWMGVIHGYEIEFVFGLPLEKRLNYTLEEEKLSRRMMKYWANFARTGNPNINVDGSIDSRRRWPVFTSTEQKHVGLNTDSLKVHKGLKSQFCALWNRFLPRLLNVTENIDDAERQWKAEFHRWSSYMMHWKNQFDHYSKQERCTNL

Compound | IC50 (Acetylcholinesterase) [µM] | IC50 (Cholinesterase) [µM]
COc1cc2c(Nc3ccc(O)cc3)c([N+](=O)[O-])cnc2cc1OCCCN(C)Cc1ccccc1 | 0.74 | 17.4
COc1cc2c(Nc3ccccc3)c([N+](=O)[O-])cnc2cc1OCCCN(C)Cc1ccccc1 | 0.65 | 10.1
COc1cc2c(Nc3cccc(C)c3)c([N+](=O)[O-])cnc2cc1OCCCN(C)Cc1ccccc1 | 1.86 | 2.78
COc1ccc(Nc2c([N+](=O)[O-])cnc3cc(OCCCN(C)Cc4ccccc4)c(OC)cc23)cc1 | 10.9 | 50.4
COc1ccccc1Nc1c([N+](=O)[O-])cnc2cc(OCCCN(C)Cc3ccccc3)c(OC)cc12 | 7.9 | 8.67
COc1cc2c(Nc3ccc(Cl)cc3)c([N+](=O)[O-])cnc2cc1OCCC[n+]1ccccc1 | 0.92 | 14.2
COc1cc2c(Nc3ccccc3C)c([N+](=O)[O-])cnc2cc1OCCCN(C)Cc1ccccc1 | 10.1 | 29.7
COc1cc2c(Nc3cccc(O)c3)c([N+](=O)[O-])cnc2cc1OCCCN(C)Cc1ccccc1 | 0.71 | 10.8
COc1cc2c(Nc3ccc(C)cc3)c([N+](=O)[O-])cnc2cc1OCCCN(C)Cc1ccccc1 | 11.8 | 73.6
COc1cc2c(Nc3ccc(Cl)cc3)c([N+](=O)[O-])cnc2cc1OCCCN(C)Cc1ccccc1 | 1.88 | 17.4
COc1cc2c(Nc3cccc(C(F)(F)F)c3)c([N+](=O)[O-])cnc2cc1OCCCN(C)Cc1ccccc1 | 7.78 | 55.4
COc1cc2c(Nc3cccc(Cl)c3)c([N+](=O)[O-])cnc2cc1OCCCN(C)Cc1ccccc1 | 0.83 | 15.2
COc1cccc(Nc2c([N+](=O)[O-])cnc3cc(OCCCN(C)Cc4ccccc4)c(OC)cc23)c1 | 1.72 | 9.19
COc1cc2c(Nc3ccccc3Cl)c([N+](=O)[O-])cnc2cc1OCCCN(C)Cc1ccccc1 | 0.86 | 2.65
COc1cc2c(Nc3ccc(Cl)cc3Cl)c([N+](=O)[O-])cnc2cc1OCCCN(C)Cc1ccccc1 | 1.85 | 58.7
